Compounds with a hit are over-represented: about 2.2% of the library has one in this group of screens.
Apaf-1 inh: inhibitors of human Apaf-1 apoptosome. O14727. reconstituted apoptosome caspase-3 activity, DEVD-Rh110 fluorescence. inhibition, % at 20 µM. AID 489030. actives 0.71% (n = 330,000); active = inhibition of at least 40% at 20 µM;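 note: plate controls were DMSO wells for no effect and DEVD-CHO caspase inhibitor wells for full effect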
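System: reconstituted apoptosome with Apaf-1, cytochrome c, caspase-9, procaspase-3, dATP; Signal: Rh110 fluorescence intensity; Schedule: 30 min compound preincubation, 50 min activation, room temperature; Reagent: cytochrome c trigger plus (Z-DEVD)2-Rh110 caspase-3 substrate.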
Rin1-Abl PPI inh: blocks binding of human Rin1 to Abl. TR-FRET Rin1/Abl binding, biochemical. P00519+Q13671. actives 0.4% (n = 360,000). inhibition, % at 7.35 µM; in the data active = inhibition above about 5%, passing the limit was not always enough
PAD4 FP inh: blocks human protein arginine deiminase 4. actives 0.41% (n = 330,000). inhibition, % at 6.36 µM. Q9UM07. recombinant PAD4, RCA probe fluorescence polarization;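 active = percent inhibition above a cutoff equal to the mean of all tested compounds plus 3 SD, cut at about 15% in these data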;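 note: 0% = PAD4 with RCA probe and DMSO and 100% = probe without PAD4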
UBC13 inh: human UBC13 polyubiquitination inhibition; inhibition, % at 20 µM; UBC13 polyubiquitin chain formation, TR-FRET; AID 485273; actives 0.47% (n = 330,000); in the data active = inhibition above about 45%, passing the limit was not always enough
GSTO1 inh: blocks human GSTO1 in RBBP9 counter-screen; P78417; recombinant GSTO1, activity-based probe fluorescence polarization; inhibition, % at 5.96 µM; actives 1.1% (n = 300,000);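 active = inhibition above the campaign mean inhibition plus 3 SD, cut at about 35% in these data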;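 note: 0% = GSTO1-1 with DMSO and 100% = wells lacking GSTO1-1 enzyme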
Target sequence (P78417 whole entry, looked up): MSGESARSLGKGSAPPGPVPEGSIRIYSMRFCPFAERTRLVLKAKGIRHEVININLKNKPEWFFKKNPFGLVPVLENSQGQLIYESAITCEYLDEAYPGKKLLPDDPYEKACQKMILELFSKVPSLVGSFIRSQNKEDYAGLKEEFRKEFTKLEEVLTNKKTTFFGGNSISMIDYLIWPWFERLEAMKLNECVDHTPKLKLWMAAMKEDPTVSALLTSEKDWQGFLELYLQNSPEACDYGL
UBC9 SUMO inh: inhibitors of human SUMOylation (UBC9). P63279. HTRF SUMOylation assay, SAE1/SAE2 + UBC9, in vitro. AID 2006. actives 0.36% (n = 290,000). inhibition, % at 35 µM; in the data active = inhibition above about 50%, passing the limit was not always enough
Target sequence (P63279 whole entry, looked up): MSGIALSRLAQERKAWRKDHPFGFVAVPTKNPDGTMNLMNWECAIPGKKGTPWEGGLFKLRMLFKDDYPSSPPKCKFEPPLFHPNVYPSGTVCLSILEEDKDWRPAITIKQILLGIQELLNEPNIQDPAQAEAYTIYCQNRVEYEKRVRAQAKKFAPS
Casp3 UBC13 ctr: counter-screen for UBC13 inhibitors: human caspase-3 inhibition. shares compounds with UBC13 inh. Recombinant caspase-3, Caspase-Glo 3/7 luminescence, 60 min. inhibition, % at 20 µM. actives 4% (n = 1,400). AID 488856;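 active = mean inhibition across replicates above about 26%, limit read from the data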;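 note: plate controls were DMSO with caspase-3 for no effect and DMSO wells lacking enzyme for full effect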
UBC13 conf: confirmation of human UBC13 polyubiquitin inhibitors; shares compounds with UBC13 inh; UBC13 polyubiquitination, TR-FRET, biochemical; inhibition, % at 10 µM; actives 68% (n = 1,400); AID 488859; in the data active = inhibition above about 45%
Apaf-1 inh conf2: Apaf-1 inhibition, single-dose confirmed; shares compounds with Apaf-1 inh; reconstituted apoptosome, caspase-3 DEVD-Rh110 fluorescence; inhibition, % at 20 µM; actives 25% (n = 1,800); AID 504614;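 active = mean inhibition of at least 40% at 20 µM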;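 note: plate controls were DMSO wells for no effect and DEVD-CHO caspase inhibitor control wells for full effect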
Rh110 quench: Rh110 signal interference in Apaf-1 inhibitor counter-screen; shares compounds with Apaf-1 inh; Rh110 fluorescence interference, quenched caspase reaction; activation (fluorescence interference), % at 20 µM; 1,800 tested, under 10 active; AID 504615;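 active = signal rise of 40% or more at 20 µM, treated as a fluorescence artifact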
Apaf1 inh interf: shows fluorescence interference in the Apaf-1 inhibitor assay format | shares compounds with Apaf-1 inh | fluorescence interference counterscreen, Apaf-1 assay format | IC50, µM | 460 tested, under 10 active; call rule not given here
Starred values were filed as active, the others as inactive; . = not tested or not shown.

SMILES | Apaf-1 inh | Rin1-Abl PPI inh | PAD4 FP inh | UBC13 inh | GSTO1 inh | UBC9 SUMO inh | Casp3 UBC13 ctr | UBC13 conf | Apaf-1 inh conf2 | Rh110 quench | others
CCOc1ccc(S(=O)(=O)Nc2ccc(C(=O)NCC(c3ccccc3)N(C)C)cc2)cc1 (configuration not stated) | 11 | 3 | 2 | 1 | 0 | 11 | . | . | . | .
CC(C)C[C@@H](CN1CCC[C@@H]1CN1C(=O)C(=O)NC[C@@H]1Cc1ccccc1)N1C[C@H](Cc2ccc(O)cc2)N(CCc2ccccc2)C(=O)C1=O | . | -1 | . | . | . | . | . | . | . | .
CCCCCCCCCCCCCCCC[N+](C)(C)CCN(Cc1ccc(OC)cc1)c1ncccn1 | 98* | -2 | 8 | 119* | 4 | . | 0 | 124* | 92* | 30 | Apaf1 inh interf=>100
COc1ccc2nc(C)cc(N/N=C/c3ccccc3)c2c1 | 50* | -5 | 3 | 53* | . | . | 6 | 49* | 4 | 7
C#CCOCCOCCOCCNc1nc(N2CCN(C(=O)[C@H]([C@@H](C)CC)n3cc([C@@H](N)CC(C)C)nn3)CC2)nc(N2CCN(C(=O)[C@H](Cc3cc4ccccc4[nH]3)n3cc([C@@H](N)Cc4ccc(O)cc4)nn3)CC2)n1 | 56* | . | -3 | 74* | 5 | -8 | 2 | 66* | 7 | -1
c1ccc2c(C[C@@H]3CNCCN3CCC34CC5CC(CC(C5)C3)C4)cccc2c1 | 66* | 0 | -4 | 50* | . | . | -3 | 53* | 24 | 14
COc1ccc(CC(N)c2csc(NC(=O)c3cc(C(C)(C)C)nn3Cc3ccccc3)n2)cc1 (configuration not stated) | . | -2 | . | . | . | . | . | . | . | .
Cn1cc(C(=O)c2ccc(Cl)cc2Cl)cc1C(=O)N/N=C(\N)COc1ccc(Cl)cc1Cl | 8 | -3 | -3 | -28 | -38 | -31 | . | . | . | .
C#CCOCCOCCOCCNc1nc(N2CCN(C(=O)Cn3cc(CCCN=C(N)N)nn3)CC2)nc(N2CCN(C(=O)[C@H](CCCCN)n3cc(CCCC)nn3)CC2)n1 | 32 | 5 | -1 | 33 | 16 | . | . | . | . | .
O=C(O)C(Cc1ccccc1)N1C(=O)C2C3CCC(C3)C2C1=O (configuration not stated) | . | 4 | . | . | . | . | . | . | . | .
c1ccc2c(C[C@@H]3CNCCN3CCCCC3CCCCC3)cccc2c1 | 71* | 3 | 1 | 74* | . | . | -1 | 61* | 34 | 19
CCCCCCCCCCCCCCCC[n+]1ccc(/C=N/O)cc1 | 80* | -4 | 6 | 91* | 3 | 0 | -2 | 88* | 58* | 17 | Apaf1 inh interf=>100
COC(=O)C1=C(C)N(Cc2ccccc2)C(=NCc2cccc(Cl)c2)N[C@H]1c1ccccc1 | 56* | 1 | 1 | 70* | . | . | -1 | 67* | 16 | 12
CC[C@H](C)Cc1cn([C@@H](CCCN=C(NC(=O)OC(C)(C)C)NC(=O)OC(C)(C)C)C(=O)NCCCCCCCCCCC(=O)N2CCN(C(=O)OC(C)(C)C)CC2)nn1 | 57* | 3 | 1 | 54* | 12 | . | -3 | 27 | 19 | 13
CN1C=CC(=O)[C@@H](O)[C@H]1c1ccccc1Br | . | -3 | . | . | . | . | . | . | . | .
CN(C)c1ccc(CNC(=O)C2(C)Cc3c(-c4ccccc4)ccnc3O2)cc1 (configuration not stated) | . | 1 | . | . | . | . | . | . | . | .
COc1ccccc1C(CNC(=O)CNC(=O)c1ccccc1Cl)N1CCCC1 (configuration not stated) | 61* | 0 | -9 | 51* | . | . | -3 | 62* | 43* | 11 | Apaf1 inh interf=>100

High-throughput results as filed in PubChem BioAssay.
